Published values of several laboratories.
Protocols differ between the studies behind these lines. pIC50: −log10 of the molar value.
Cell line: MDA-MB-231
Effect on: cell growth or viability

C[C@@H]1C[C@H](c2ccc(Br)cc2)c2c(cc3ccccn23)C(=O)O1 (racemic)
pIC50 (resazurin; 72 h): 4.78

COc1c(C)c(OS(=O)(=O)c2ccc3ccccc3c2)c(C)c(OS(=O)(=O)c2ccc3ccccc3c2)c1C(=O)/C=C/c1ccccc1
pIC50 (SRB; 72 h): < 4.30

COc1cc(-c2nc(C(=O)Nc3nnc(-c4cc5ccccc5n4C)s3)cc3c2[nH]c2ccccc23)cc(OC)c1OC
pIC50 (MTT; 72 h): 5.14

C=CCn1c(-c2ccc(OC)c(OC)c2)nc2ccccc21
pIC50 (MTT): 4.51

COc1cccc2c1C(=O)c1c(O)c3c(c(O)c1C2=O)C[C@@](O)(C(=O)CO)C[C@@H]3O[C@H]1C[C@H](N)[C@H](O)[C@H](C)O1
pIC50 (MTT; 72 h): 5.83

COc1cc(/C=C2\SC(=O)NC2=O)ccc1OCc1ccc(Cl)cc1Cl
pIC50 (MTT; 48 h): 4.59

COc1ccc(-c2ccc3ncnc(Nc4cccc(C(F)(F)F)c4)c3c2)cc1
pIC50 (MTT; 24 h): 5.19

C[C@H]1O[C@@H](n2cc(F)c(=O)[nH]c2=O)[C@H](O)[C@@H]1O
pIC50 (CCK-8; 48 h): < 4.30

Cc1ccc2nc(-c3ccc(Cl)c(Cl)c3)[nH]c2c1
pIC50 (MTT; 48 h): 4.22

Cc1nc(Nc2ncc(C(=O)Nc3c(C)cccc3Cl)s2)cc(N2CCN(CCO)CC2)n1
pIC50 (MTT; 24 h): 4.60

COc1cc([C@@H]2C[C@@H](C)OC(=O)c3cc4ccccn4c32)cc(OC)c1OC (racemic)
pIC50 (resazurin; 72 h): < 4.00

Nc1ccn([C@@H]2O[C@H](CO)[C@@H](O)C2(F)F)c(=O)n1
pIC50 (resazurin; 72 h): 5.35

COc1ccc(-c2nc3ccc(C)cc3[nH]2)cc1OC
pIC50 (MTT; 48 h): 4.28

COc1cccc2c1C(=O)c1c(O)c3c(c(O)c1C2=O)C[C@@](O)(C(=O)CO)C[C@@H]3O[C@H]1C[C@H](N)[C@H](O)[C@H](C)O1
pIC50 (resazurin; 72 h): 6.42

O=C(CSc1nc2ccc(N=Cc3ccc(Sc4nnnn4-c4ccccc4)o3)cc2s1)N1CCOCC1
pIC50 (MTT; 48 h): 4.68

CSc1ccc(-c2nc3ccc(C)cc3n2Cc2ccccc2)cc1
pIC50 (MTT): 4.66

FC(F)(F)c1cccc(Nc2ncnc3ccc(-c4ccc(CN5CCOCC5)cc4)cc23)c1
pIC50 (MTT; 24 h): 5.07

Clc1ccc(-c2nc3ccccc3[nH]2)cc1Cl
pIC50 (MTT; 48 h): 5.01

COc1ccnc(Nc2ccc3ncnc(Nc4cccc(C(F)(F)F)c4)c3c2)c1
pIC50 (MTT; 24 h): 5.18

Cc1ccc2nc(-c3ccc(Cl)cc3)n(Cc3ccccc3)c2c1
pIC50 (MTT): 5.62

COc1ccc(Br)cc1/C=C/C(=O)c1ccc(NC(C)=O)cc1
pIC50 (MTT; 48 h): 5.52

COc1ccc(-c2nc3ccccc3[nH]2)cc1O
pIC50 (MTT; 48 h): 4.05

CC(=O)O[C@@]12CO[C@@H]1C[C@H](O)[C@@]1(C)C(=O)[C@H](O)C3=C(C)[C@@H](OC(=O)[C@H](O)[C@@H](NC(=O)OC(C)(C)C)c4ccccc4)C[C@@](O)([C@@H](OC(=O)c4ccccc4)[C@H]21)C3(C)C
pIC50 (ATP luminescence; 72 h): 8.66
